Laboratory results taken from PubChem BioAssay AID651560 (Sanford-Burnham Center for Chemical Genomics, 2012).
The whole screen tested about 360,000 compounds, of which about 820 (0.23%) were called active.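 The calls were made as follows: active = compounds that cut the enzyme signal by at least half of the control window in the single-dose screen; inactive = the rest.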 For the sample, actives were picked, then their nearest neighbours and some compounds at random.

molecular target: Low molecular weight phosphotyrosine protein phosphatase (Homo sapiens) (UniProt P24666); experiment: LMPTP phosphatase inhibitors, primary screen, biochemical, fluorescence intensity, uHTS (AID 651560); conditions: recombinant LMPTP-A, OMFP fluorogenic substrate, at 20 µM, stronger effect = higher value;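 also: plate controls were DMSO wells with enzyme plus substrate for no effect and substrate without enzyme for full effect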
Sequence (P24666 whole entry, looked up): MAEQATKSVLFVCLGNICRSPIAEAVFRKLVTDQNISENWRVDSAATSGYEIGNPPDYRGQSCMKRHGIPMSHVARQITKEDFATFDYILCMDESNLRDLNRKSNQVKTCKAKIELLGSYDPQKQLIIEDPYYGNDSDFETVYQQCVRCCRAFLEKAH
Procedure, shortened: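 Material: LMPTP-A; amount: 0.625 nM enzyme; doses: single 20 µM dose; times: reaction 50 min, room temperature, dark; technique: fluorescence intensity of OMFP turnover product; benchmarks: no-enzyme and uninhibited controls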

| Structure (SMILES) | inhibition |
| --- | --- |
| CN(C(=O)COC(=O)c1cc(-c2ccco2)nc2ccccc12)C1CCS(=O)(=O)C1 (centres undefined) | 66.6% (active) |
| CCN(CC)C(=O)CS(=O)CC(=O)Nc1cc(OCCOC)c(Cl)cc1Cl (centres undefined) | -0.0342% (inactive) |
| C[C@H](CO)N1C[C@H](C)[C@@H](CN(C)S(=O)(=O)c2ccc(Oc3ccccc3)cc2)OCc2cn(nn2)CCCC1=O | -0.314% (inactive) |
| CC(C)(Oc1ccc(Cl)cc1)C(=O)OCC(=O)NCCc1ccc(S(N)(=O)=O)cc1 | -0.949% (inactive) |
| Cn1c(=O)c(=O)n(C)c2cc(S(=O)(=O)CCC(=O)N3CCCCC3)ccc21 | -0.491% (inactive) |
| CCCCN(C(=O)C1CCC1)c1c(N)n(Cc2ccccc2)c(=O)[nH]c1=O | -1.05% (inactive) |
| Cn1c(=O)[nH]c(=O)c2c1nc(NCCCn1ccnc1)n2Cc1cccc(Br)c1 | -1.82% (inactive) |
| Nc1ccc2nc3c(=O)[nH]c(=S)[nH]c3nc2c1 | 85% (active) |
| CCCNC(=O)NC(=O)COC(=O)CC(NC(N)=O)c1ccc(Cl)cc1 (centres undefined) | -1.19% (inactive) |
| C[C@@H]1CN([C@@H](C)CO)C(=O)CCCn2nncc2CO[C@@H]1CN(C)S(=O)(=O)c1ccc(-c2ccccc2)cc1 | -1.91% (inactive) |
| CS(=O)(=O)N1CCCCC1c1cc(C(=O)NCc2ccccc2)no1 (centres undefined) | -1.43% (inactive) |
| CCC(C)Cn1c(O)cc2nn(-c3nc4ccccc4s3)c(=O)c-2c1C (centres undefined) | 52.5% (active) |
| CS(=O)(=O)c1ccc(C(=O)NNC(=O)c2cccs2)cc1 | -1.18% (inactive) |
| Cc1cc2c(cc1C)N(C(=O)CN1C(=O)c3ccccc3C1=O)C(C)(C)c1ssc(=S)c1-2 | 2.43% (inactive) |
| Cc1ccccc1OCC(=O)NNC(=O)c1ccc(-n2cncn2)c([N+](=O)[O-])c1 | -1.02% (inactive) |
| COCCNc1nc(-c2ccccc2)nc2c1oc1ccccc12 | 2% (inactive) |
| C=CCn1c(=O)n(C)c2c(=O)n(C)c(=O)n(C)c21 | 0.217% (inactive) |
| CCOCCCNS(=O)(=O)Cc1ccccc1 | -0.147% (inactive) |
| CCN1C(=O)C(=O)N(CC(=O)Nc2cc(C)ccc2C)C1=O | -0.207% (inactive) |
| COc1cc(N2C(=O)c3ccccc3C2=O)c(Cl)cc1C(=O)OCC(=O)N1CCOCC1 | 0.755% (inactive) |
| CCOc1cccc(OCCCOc2cccc3cccnc23)c1 | 3.69% (inactive) |
| Nc1ccc(Cl)c(S(=O)(=O)Nc2ccccc2Cl)c1 | -0.587% (inactive) |
| CCN(CC)CCNC(=O)c1sc2ncn(CC(=O)Nc3ccc(C)c(Cl)c3)c(=O)c2c1C | -0.286% (inactive) |

| Structure (SMILES) | inhibition |
| --- | --- |
| O=c1cc(CO)oc(C(Nc2cccc([N+](=O)[O-])c2)c2ccccn2)c1O (centres undefined) | -1.69% (inactive) |
| COc1cc(OC)cc(/C(N)=N/O)c1 | 0.166% (inactive) |
| O=C(CCCOc1ccccc1)NNC(=O)c1ccc(Cl)cc1 | -0.0475% (inactive) |
| O=C(Nc1cccnc1)c1cc2cc(Br)ccc2oc1=O | 45.7% (inactive) |
| CCN(CC)Cc1nc2sc(C)c(C)c2c(=O)[nH]1 | -1.11% (inactive) |
| COc1ccc(Cc2cc(-c3ccc(F)cc3)n[nH]c2=O)cc1 | 0.445% (inactive) |
| COc1ccc(CCNc2ncnc3c2nnn3Cc2ccccc2)cc1 | 1.88% (inactive) |
| CSCCC(NC(=O)c1ccco1)C(=O)NCCc1ccc(F)cc1 (centres undefined) | -1.2% (inactive) |
| Cc1csc(=O)n1CC(=O)Nc1ccc(S(C)(=O)=O)cc1 | 0.0764% (inactive) |
| O=C(NCc1ccc2c(c1)OCO2)c1sccc1Br | -0.435% (inactive) |
| FC(F)(F)c1cccc(-c2nc(COc3ccc(Cl)cc3Cl)no2)c1 | 2.97% (inactive) |
| CCN1CCN(C(=O)c2cc3cc4ccc(OC)cc4nc3s2)CC1 | 0.833% (inactive) |
| Cc1ccc(C(=O)NNC(=O)c2cc3cc4ccccc4nc3s2)cc1 | 50.6% (active) |
| COc1ccc(CC(=O)Nc2sc(Cc3ccccc3)c(C)c2C(N)=O)cc1 | 0.191% (inactive) |
| CC(CO)NCC12CC3CC(CC(C3)C1)C2 (centres undefined) | -1.02% (inactive) |
| COc1ccccc1N(CC(=O)NC1CCCC1)C(=O)C1(C)CC(=O)N=C2C=CC(C)=CN21 (centres undefined) | -0.3% (inactive) |
| COC(=O)c1sc(C(F)(F)F)c(-c2ccccc2)c1S(=O)(=O)N(C)C | -0.149% (inactive) |
| CCCOc1ccc(C2C(C(=O)c3ccc(C)o3)=C(O)C(=O)N2CCCn2ccnc2)cc1 (centres undefined) | 20.9% (inactive) |
| CCc1ccc(CCC(=O)Nc2ccc(S(N)(=O)=O)cc2)o1 | -1.91% (inactive) |
| O=C(c1cc(-c2ccco2)nc2ccccc12)N(Cc1nnc(-c2ccc(Cl)cc2)o1)C1CC1 | 3% (inactive) |
| COc1ccccc1OCCNC(=O)C(CCSC)NC(=O)COc1ccccc1 (centres undefined) | -1.42% (inactive) |
| COC(=O)CN1C(C)=Nc2ccc(Br)cc2C1c1ccccc1 (centres undefined) | -0.193% (inactive) |
| CCOCCCNc1nc(-c2ccccc2)nc2ccccc12 | 57.8% (active) |

| Structure (SMILES) | inhibition |
| --- | --- |
| CCOc1cc2[nH]c(=S)n(Cc3ccc(C(=O)N4CCN(C)CC4)cc3)c(=O)c2cc1OCC | 1.07% (inactive) |
| Cc1[nH]c(N)nc(=S)c1CCCNc1ccccc1 | 4.94% (inactive) |
| Cn1c(=O)c2c(ncn2CC(=O)N/N=C/c2cn[nH]c2-c2ccc(F)cc2)n(C)c1=O | -0.239% (inactive) |
| O=C(CNC(=O)c1cc2c(s1)CCC2)Nc1ccccc1Br | 5.93% (inactive) |
| O=c1cc(N2CCCCC2)c(-c2ccccc2)nn1Cc1cccc(F)c1 | -0.671% (inactive) |
| O=C(NNC(=O)c1ccc2ccccc2c1)c1ccc(Cl)cc1 | 49.6% (active) |
| C=CC1=C(C(=O)O)N2C(=O)[C@@H](NC(=O)/C(=N/OCC(=O)O)c3csc(N)n3)[C@H]2SC1 | 77.9% (active) |
| C[C@]12CC[C@H](O)CC1=CCC1C2CC[C@@]2(C)C1CC[C@@H]2NC(=O)CCC(=O)O (some centres undefined) | -0.874% (inactive) |
| O=c1c(Cl)c(NCc2ccc(F)cc2Cl)cnn1C12CC3CC(CC(C3)C1)C2 | 1.08% (inactive) |
| COc1cccc(N(C(=O)c2ccn[nH]2)C2(C(=O)Nc3c(C)cccc3C)CCCCC2)c1 | -0.749% (inactive) |
| CN(C)C(=O)Cn1c(=O)n(S(=O)(=O)c2ccccc2)c2ccccc21 | -0.0726% (inactive) |
| COc1ccc2c(C)c(CCC(=O)NC3CC3)c(=O)oc2c1C | -1.16% (inactive) |
| CCn1ccnc1CNC(=O)CC1C(=O)NCCN1Cc1ccc(F)cc1Cl (centres undefined) | 1.38% (inactive) |
| CCN1/C(=C\c2ccc3ccccc3[n+]2CC)Sc2cc(C)ccc21 | 63.9% (active) |
| CC(=O)c1ccccc1NC(=O)CC1(CC(=O)O)CCCCC1 | -1.06% (inactive) |
| Cc1ccc(N2C(=O)C3C4C=CC(CC4)C3C2=O)cc1Br (centres undefined) | -1.41% (inactive) |
| COc1ccc(-c2oc3ncn(Cc4ccco4)c(=N)c3c2-c2ccc(OC)cc2)cc1 | 3.1% (inactive) |
| CN(CC(=O)Nc1ccc(Cl)cc1)C(=O)CNC(=O)c1ccc2ccccc2c1 | 0.862% (inactive) |
| O=C(CC(=O)N/N=C\c1cccc(Cl)c1Cl)NCc1ccccc1 | -1.17% (inactive) |
| CC1(C)C2CC=C(/C=N/NC(=O)c3ccc(Cl)cc3)C1C2 (centres undefined) | -2.83% (inactive) |
| O=C(CSc1ccc([N+](=O)[O-])cn1)Nc1ccc(N2CCOCC2)cc1 | -0.239% (inactive) |
| C=CCOc1cccc(C2C(C(=O)c3ccc(C)o3)=C(O)C(=O)N2c2nnc(C)s2)c1 (centres undefined) | 0.72% (inactive) |
| C[C@H](NC(=O)NCCc1ccccc1)C(=O)O | 0.573% (inactive) |

| Structure (SMILES) | inhibition |
| --- | --- |
| O=C(CO/N=C/c1ccccc1O)NNC(=O)c1ccccc1Cl | -0.137% (inactive) |
| CCSc1nc(=S)n(CC)c(C)c1C(C)=O | -0.754% (inactive) |
| COc1ccc(N(C)S(=O)(=O)c2cccc3nsnc23)cc1 | -1.17% (inactive) |
| Nc1nc(C23CC4CC(CC(C4)C2)C3)cs1 | -0.25% (inactive) |
| O=C1NC(O)CCN1C1CC(O)C(CO)O1 (centres undefined) | -0.47% (inactive) |
| COc1cc([N+](=O)[O-])ccc1NC(=S)N1CCN(c2ccccn2)CC1 | 0.0311% (inactive) |
| Cc1cccc(NC(=S)N(CCN(C)C)C(C)c2ccco2)c1 (centres undefined) | -1.32% (inactive) |
| C=C1c2c(Cl)ccc(O)c2C(O)=C2C(=O)[C@]3(O)C(O)=C(C(N)=O)C(=O)[C@@H](N(C)C)[C@@H]3[C@@H](O)C12 (some centres undefined) | 72.5% (active) |
| CCC1CCCCN1C(=O)CSc1nc(C)cc(C)n1 (centres undefined) | -0.356% (inactive) |
| N#Cc1ccc(OCC(=O)NC(=O)NC2CCS(=O)(=O)C2)cc1 (centres undefined) | -1.41% (inactive) |
| COc1ccc(Cc2nnc(NC(=O)Cc3cccs3)s2)cc1 | 76.7% (active) |
| O=C1c2ccccc2C(Nc2ccc3c(c2)OCCO3)N1Cc1ccco1 (centres undefined) | 0.866% (inactive) |
| O=C(COc1ccc(Cl)cc1Cl)NCCCNC(=O)c1cnccn1 | -0.724% (inactive) |
| CN(CCC1CCOCC1)C(=O)CC1C(=O)NCCN1Cc1cccc(F)c1 (centres undefined) | -1.38% (inactive) |
| CCCc1nc(-c2cc3cc(C)ccc3[nH]c2=O)no1 | -2.23% (inactive) |
| Cc1ccc(C(=O)N/C(=C\c2ccco2)C(=O)N2CCSCC2)cc1C | -0.858% (inactive) |
| COc1ccc(NC(=O)Nc2ccc3c(c2)C(=O)N([C@H](C)CO)C[C@H](C)[C@@H](CN(C)C(=O)Nc2ccc4c(c2)OCO4)O3)cc1 | 0.628% (inactive) |
| COc1ccc(Br)cc1/C=N/Nc1ccc(S(=O)(=O)Nc2ccccc2C(=O)O)cc1[N+](=O)[O-] | 71.1% (active) |
| CCOc1ccccc1NC(=O)C1CCCN(C(=O)Nc2ccccc2)C1 (centres undefined) | -1.09% (inactive) |
| COc1ccc2c(c1)c(=Cc1ccc(N(C)C)cc1)c1cc(-c3ccccc3)[n+](C)n12 | 96.2% (active) |
